# According to BindingDB's records for doi:10.1021/jm030916r (Uppsala University, 2004):
# Assays:
# Thioredoxin reductase 3 [1] = biological target: T1, Thioredoxin reductase 3 (Homo sapiens, UniProt Q86VQ6); assay: Inhibition of thioredoxin reductase
# T1 sequence (Q86VQ6 whole entry): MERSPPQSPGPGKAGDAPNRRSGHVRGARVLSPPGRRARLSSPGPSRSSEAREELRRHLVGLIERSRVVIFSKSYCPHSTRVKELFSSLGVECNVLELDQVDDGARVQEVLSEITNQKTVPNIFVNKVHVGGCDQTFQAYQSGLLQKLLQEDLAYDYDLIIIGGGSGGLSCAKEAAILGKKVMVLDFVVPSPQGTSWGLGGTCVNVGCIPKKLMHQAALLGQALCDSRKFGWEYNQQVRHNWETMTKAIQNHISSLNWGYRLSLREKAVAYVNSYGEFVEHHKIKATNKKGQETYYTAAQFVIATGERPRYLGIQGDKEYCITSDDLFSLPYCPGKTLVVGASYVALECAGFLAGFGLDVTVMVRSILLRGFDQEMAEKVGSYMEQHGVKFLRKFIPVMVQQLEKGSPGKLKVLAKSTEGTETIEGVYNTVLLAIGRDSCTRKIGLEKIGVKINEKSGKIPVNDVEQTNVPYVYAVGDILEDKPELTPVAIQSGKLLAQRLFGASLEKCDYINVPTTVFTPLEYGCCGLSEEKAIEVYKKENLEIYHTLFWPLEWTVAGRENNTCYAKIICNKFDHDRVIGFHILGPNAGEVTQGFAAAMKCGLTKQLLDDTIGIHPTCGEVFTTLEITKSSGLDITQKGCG
# Summary of the method: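 TrxR-only activity in HE buffer (100 mM HEPES pH 7.2, 5 mM EDTA) with 1.0 μM TrxR, 10 mM DTNB, 1 mM NADPH and inhibitor (final). Compound and enzyme added first, reaction started with NADPH/DTNB at 37 °C. OD 412 nm read every 10 s for initial linear rates. IC50 is 50% inhibition of thionitrobenzoate formation.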
# Thioredoxin reductase 3 [2] = biological target: T1, Thioredoxin reductase 3; assay: Inhibition of thioredoxin reductase in the presence of thioredoxinand insulin
# Summary of the method: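 Insulin reduction coupled to Trx/TrxR, final concentrations: 100 mM HEPES pH 7.2, 5 mM EDTA, 1 mM NADPH, 1.0 μM TrxR, 0.8 μM Trx, 2.5 mg/mL bovine insulin plus inhibitor. 30 min at 37 °C, stopped with 6 M guanidine HCl/50 mM Tris pH 8.0/10 mM DTNB, absorbance at 412 nm. IC50 for 50% inhibition of thionitrobenzoate formation.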
structure (smiles),measurement,setting,value
OCC1O[C@@H]2O[C@@H]3C(C[Te]c4ccccc4)O[C@H](O[C@@H]4C(CO)O[C@H](O[C@@H]5C(CO)O[C@H](O[C@@H]6C(CO)O[C@@H](O[C@@H]7C(CO)O[C@H](O[C@@H]8C(CO)O[C@H](O[C@H]1C(O)C2O)C(O)C8O)C(O)C7O)C(O)C6O)C(O)C5O)C(O)C4O)C(O)C3O (some centres not stated),IC50,Thioredoxin reductase 3 [1],17.8 µM
same,IC50,Thioredoxin reductase 3 [2],18 µM
